Measurements reported in ChEMBL document CHEMBL1799978, “Akt-dependent anabolic activity of natural and synthetic brassinosteroids in rat skeletal muscle cells” (J Med Chem, 2011).
The source made the active and inactive calls.

Experiments:
L6 [1] = assay: Decrease in protein degradation in rat L6 cells assessed as release of acid-soluble [3H]-phenylalanine into the media normalized by total protein at 10 uM after 4 hrs by scintillation counting relative to control; type: functional; set-up: scale not given: the % may be the effect or the level left
In short: (§1)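 L6 myoblasts differentiated 7–9 d in 2% serum into myotubes. Proteins labelled 16 h with 1.5 μCi/mL [3H]-phenylalanine, then washed. Cells treated 4 h in serum-free medium with vehicle (0.1% ethanol), compound (0.3–30 μM; single-point screen 10 μM), or 10 nM insulin. Medium TCA-precipitated and released [3H]-phenylalanine counted, normalized to mg cell protein (BCA). Triplicate; one-way ANOVA with Dunnett's test.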

L6 [2] = assay: Activation of Akt phosphorylation at Ser473 in rat L6 cells at 10 uM after 1 hr by Western blot analysis; type: cell-based
In short: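 Differentiated L6 myotubes exposed to 10 μM compound for 1 h; IGF-1 6.5 nM for 10 min served as positive control. Lysis in ice-cold RIPA with 10 mM NaF, 2 mM orthovanadate, 1 mM PMSF and protease inhibitors, spun 12,000 g 20 min 4°C. Lysates normalized to 50 μg soluble protein, immunoblotted for phospho-Akt (Ser473); stripped blots reprobed for total Akt as loading control; ECL detection.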

L6 [3] = assay: Cytotoxicity against rat L6 cells up to 30 uM after 24 hrs by MTT assay; type: cell-based; conditions: l6, 24 h
In short: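 Fully differentiated L6 myotubes (myoblasts fused after 7–9 d in 2% serum) treated with compounds up to 30 μM against 0.1% ethanol vehicle. Viability by MTT assay in triplicate, read at 550 nm, alongside cytological observation.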

L6 [4] = assay: Increase in protein synthesis in rat L6 cells assessed as [3H]-phenylalanine incorporation at 10 uM after 4 hrs by scintillation counting relative to control; type: functional
In short: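 L6 myotubes (differentiated in 2% serum) washed with serum-free DMEM. Incubated 4 h with 0.5 μCi/mL [3H]-phenylalanine plus vehicle (0.1% ethanol), compound (0.3–30 μM, or 10 μM), or 6.5 nM IGF-1. Protein precipitated with 5% TCA, dissolved in 0.5 N NaOH, scintillation-counted, normalized to mg protein (BCA). Triplicate; ANOVA/Dunnett.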

NIH3T3 [5] = assay: Cytotoxicity against mouse NIH/3T3 cells at 0.3 to 30 uM after 24 hrs by MTT assay; type: cell-based; conditions: nih3t3, 24 h
In short: (§2)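 NIH-3T3 murine fibroblasts grown in DMEM with 10% FBS at 37°C in 5% CO2. Exposed to 0.3–30 μM for 24 h at 37 °C. MTT read at 550 nm. Absorbance expressed relative to vehicle control cells (taken as 100% proliferation). n=6 from repeated experiments.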

NIH3T3 [6] = assay: Cytotoxicity against mouse NIH/3T3 cells after 24 hrs by MTT assay; type: cell-based; conditions: NIH3T3, 24 h; in short: as §2
L6 [7] = assay: Decrease in protein degradation in rat L6 cells assessed as release of acid-soluble [3H]-phenylalanine into the media normalized by total protein at 1 uM after 4 hrs by scintillation counting relative to control; type: functional; set-up: scale not given: the % may be the effect or the level left; in short: as §1
L6 [8] = assay: Increase in protein synthesis in rat L6 cells assessed as [3H]-phenylalanine incorporation at 0.3 to 30 uM after 4 hrs by scintillation counting relative to control
L6 [9] = assay: Decrease in protein degradation in rat L6 cells assessed as release of acid-soluble [3H]-phenylalanine into the media normalized by total protein at 0.3 to 20 uM after 4 hrs by scintillation counting relative to control; type: functional, cell-based; in short: as §1
Rattus norvegicus [10] = assay: Upregulation of Fbp2 gene expression in Wistar rat at 60 mg/kg, po qd for 24 days by PCR analysis relative to control; type: functional
In short: (§3)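 Male Wistar rats gavaged daily 24 d with 60 mg/kg or vehicle (5% DMSO in corn oil). RNA from pooled (n=5) frozen gastrocnemius samples run on a rat insulin signaling PCR array (84 genes). Fold change computed as 2^(-ΔCt), with a 4-fold threshold.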

Rattus norvegicus [11] = assay: Upregulation of Srebf1 gene expression in Wistar rat at 60 mg/kg, po qd for 24 days by PCR analysis relative to control; type: functional; in short: as §3
Rattus norvegicus [12] = assay: Induction of Myf5 mRNA expression in Wistar rat at 60 mg/kg, po qd for 24 days by RT-PCR analysis relative to control; type: functional
In short: (§4)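 Gastrocnemius muscle from male Wistar rats dosed orally with 60 mg/kg daily for 24 d, or vehicle. Conventional RT-PCR on individual muscle samples (n=5 per group), duplicate determinations. Compared with control by Student t test.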

Rattus norvegicus [13] = assay: Upregulation of Igf2 gene expression in Wistar rat at 60 mg/kg, po qd for 24 days by PCR analysis relative to control; type: functional; in short: as §4
Rattus norvegicus [14] = assay: Upregulation of Igfbp1 gene expression in Wistar rat at 60 mg/kg, po qd for 24 days by PCR analysis relative to control; type: functional; in short: as §3
Rattus norvegicus [15] = assay: Induction of Myf6 mRNA expression in Wistar rat at 60 mg/kg, po qd for 24 days by RT-PCR analysis relative to control; type: functional; in short: as §4
Rattus norvegicus [16] = assay: Anabolic effect in Wistar rat assessed as increase in limb grip strength at 60 mg/kg, po qd for 24 days; type: functional, organism-based; set-up: dose 60 mg/kg
Rattus norvegicus [17] = assay: Induction of Myod1 mRNA expression in Wistar rat at 60 mg/kg, po qd for 24 days by RT-PCR analysis relative to control; type: functional; in short: as §4
Rattus norvegicus [18] = assay: Effect on Eif2b1 gene expression in Wistar rat at 60 mg/kg, po qd for 24 days by PCR analysis relative to control; type: functional, organism-based; set-up: dose 60 mg/kg; in short: as §3
Rattus norvegicus [19] = assay: Induction of Myog mRNA expression in Wistar rat at 60 mg/kg, po qd for 24 days by RT-PCR analysis relative to control; type: functional; in short: as §4
Rattus norvegicus [20] = assay: Anabolic effect in Wistar rat assessed as increase in lean body mass at 60 mg/kg, po qd for 24 days; type: functional
Rattus norvegicus [21] = assay: Upregulation of Adar1d gene expression in Wistar rat at 60 mg/kg, po qd for 24 days by PCR analysis relative to control; type: functional; in short: as §3

Row | Structure (SMILES) | Activity (L6 [1]) [%] | Activity (L6 [2]) | Activity (L6 [3]) | Activity (L6 [4]) [%] | Activity (NIH3T3 [5]) | other results
1 | CC[C@@H](C(C)C)[C@H](O)[C@@H](O)[C@@H](C)[C@H]1CC[C@H]2[C@@H]3CC(=O)N[C@H]4C[C@H](O)[C@H](O)C[C@]4(C)[C@H]3CC[C@]12C | -14 | Active | Non-toxic | 3 |  | 
2 | CC[C@@H](C(C)C)[C@H](O)[C@@H](O)[C@@H](C)[C@H]1CC[C@H]2[C@@H]3CC(=O)[C@H]4C[C@H](F)CC[C@]4(C)[C@H]3CC[C@]12C | -16 | Active | Non-toxic | 23 | Toxic | 
3 | CC[C@H](C(C)C)[C@H](O)[C@@H](O)[C@@H](C)[C@H]1CC[C@H]2[C@@H]3COC(=O)[C@H]4C[C@H](F)CC[C@]4(C)[C@H]3CC[C@]12C | -21 | Active | Non-toxic | 25 | Toxic | 
4 | CC[C@@H](C(C)C)[C@@H](O)[C@H](O)[C@@H](C)[C@H]1CC[C@H]2[C@@H]3COC(=O)[C@H]4C[C@H](O)[C@H](O)C[C@]4(C)[C@H]3CC[C@]12C | -15 | Active | Non-toxic | 13 |  | 
5 | CC[C@@H](C(C)C)[C@H](O)[C@@H](O)[C@@H](C)[C@H]1CC[C@H]2[C@@H]3CNC(=O)[C@H]4C[C@H](O)[C@H](O)C[C@]4(C)[C@H]3CC[C@]12C | -1 | Active | Non-toxic | 21 |  | IC50 (NIH3T3 [6]): 12.5 µM
6 | CC[C@@H](C(C)C)[C@H](O)[C@@H](O)[C@@H](C)[C@H]1CC[C@H]2[C@@H]3CC(=O)[C@H]4C[C@H](O)[C@H](O)C[C@]4(C)[C@H]3CC[C@]12C | -23 | Active | Non-toxic | 41 | Non-toxic | Activity (L6 [7]): 8.7%; Activity (L6 [8]): 40.7%; Activity (L6 [9]): Dose-dependent effect
7 | CC[C@@H](C(C)C)[C@H](O)[C@@H](O)[C@@H](C)[C@H]1CC[C@H]2[C@@H]3COC(=O)[C@H]4C[C@H](O)[C@H](O)C[C@]4(C)[C@H]3CC[C@]12C | -24 | Active | Non-toxic | 37 | Non-toxic | Activity (L6 [7]): 8.2%; fold change (FC) (Rattus norvegicus [10]): 4.5; fold change (FC) (Rattus norvegicus [11]): 2.5; fold change (FC) (Rattus norvegicus [12]): 1.3; fold change (FC) (Rattus norvegicus [13]): 1.4; fold change (FC) (Rattus norvegicus [14]): 2.5; fold change (FC) (Rattus norvegicus [15]): 1.3; Activity (Rattus norvegicus [16]): Active; Activity (L6 [8]): 36.9%; fold change (FC) (Rattus norvegicus [17]): 2.1; Activity (Rattus norvegicus [18]): inactive; fold change (FC) (Rattus norvegicus [19]): 1.7; Activity (Rattus norvegicus [20]): 14.2%; fold change (FC) (Rattus norvegicus [21]): 6.5; Activity (L6 [9]): Dose-dependent effect
8 | CC(C)[C@@H](C)[C@H](O)[C@@H](O)[C@@H](C)[C@H]1CC[C@H]2[C@@H]3COC(=O)[C@H]4C[C@H](O)[C@H](O)C[C@]4(C)[C@H]3CC[C@]12C | -6 | Active | Non-toxic | 4 |  | 
9 | CC(C)[C@@H](C)[C@@H](O)[C@H](O)[C@@H](C)[C@H]1CC[C@H]2[C@@H]3COC(=O)[C@H]4C[C@H](O)[C@H](O)C[C@]4(C)[C@H]3CC[C@]12C | -7 | Active | Non-toxic | 12 |  | 
